Source: ChEMBL document CHEMBL1949565, “4-nitrobenzyloxycarbonyl derivatives of O(6)-benzylguanine as hypoxia-activated prodrug inhibitors of O(6)-alkylguanine-DNA alkyltransferase (AGT), which produces resistance to agents targeting the O-6 position of DNA guanine” (J Med Chem, 2011)
Active and inactive are the calls of the source. No cut-off for these calls is given here.

What was measured:
[1] = test system: DU-145; experiment: Inhibition of AGT-mediated potentiation of laromustine-induced cytotoxicity in human DU145 cells at 40 uM pretreated for 6 hrs prior laromustine addition measured after 24 hrs incubation under normoxic condition by clonogenic assay; assay type: functional, cell-based
Summary of the method: (§1)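 DU145 monolayers seeded at 2.5 × 10^5 cells per flask and treated 3 days later. Pretreatment with prodrug for 6 h, then laromustine added in medium for 24 h at 37 °C; DMSO ≤ 0.05%. For oxygen deficiency, glucose oxidase 2 units/mL plus catalase 120 units/mL in high-glucose DMEM, with flasks nitrogen-flushed and sealed. Aerobic flasks were unsealed and lacked these enzymes. Colonies were crystal-violet stained after 10–14 days; plating in duplicate.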

[2] = Prodrug activation assessed as formation of O6-benzylguanine under normoxic condition at 20 uM after 1 hr by HPLC analysis in presence of NADPH:CYP450 reductase; assay type: ADME
Summary of the method: (§2)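 Test agent at 20 μM (from DMSO) in 100 mM potassium phosphate pH 7.4 at 37 °C, with either cytochrome P450 reductase plus 1 mM NADPH, or 0.16 units/mL xanthine oxidase plus 1 mM xanthine. Oxygen deficiency came from glucose oxidase/catalase with 10 mM glucose. Aerobic mixtures omitted glucose and were shaken as shallow layers in sealed flasks. Samples at 0 and 1 h were quenched with acetonitrile and analysed by HPLC.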

[3] = test system: DU-145; experiment: Prodrug activation in human DU145 cells assessed as formation of O6-benzylguanine under oxygen-deficient condition at 20 uM after 3 hrs by HPLC analysis; assay type: cell-based; conditions: du-145, 3 h
Summary of the method: (§3)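 Cells at 10^7/mL with ~20 μM prodrug at 37 °C: EMT6 in DMEM with 10% FBS, DU145 in α-MEM with 10% FBS, each with 10 mM glucose. Normoxic suspensions were shaken as shallow layers in flasks. Oxygen-deficient incubations used sealed tubes with an extra 10 mM glucose, glucose oxidase 2 units/mL and catalase 120 units/mL. Samples at 0–3 h were acetonitrile-extracted and analysed by HPLC.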

[4] = test system: DU-145; experiment: Inhibition of AGT-mediated potentiation of laromustine-induced cytotoxicity in human DU145 cells at 40 uM pretreated for 6 hrs prior laromustine addition measured after 24 hrs incubation under oxygen deficiency condition by clonogenic assay; assay type: functional, cell-based; summary of the method: as §1
[5] = test system: DU-145; experiment: Prodrug activation in human DU145 cells assessed as formation of O6-benzylguanine under normoxic condition at 20 uM after 3 hrs by HPLC analysis; assay type: cell-based; conditions: du-145, 3 h; summary of the method: as §3
[6] = Prodrug activation assessed as formation of O6-benzylguanine under normoxic condition at 20 uM after 1 hr by HPLC analysis in presence of xanthine/xanthine oxidase; summary of the method: as §2
[7] = Prodrug activation assessed as formation of O6-benzylguanine under oxygen-deficient condition at 20 uM after 1 hr by HPLC analysis in presence of xanthine/xanthine oxidase; summary of the method: as §2
[8] = test system: EMT6; experiment: Prodrug activation in mouse EMT6 cells assessed as formation of O6-benzylguanine under normoxic condition at 20 uM after 3 hrs by HPLC analysis; assay type: cell-based; conditions: emt6, 3 h; summary of the method: as §3
[9] = Prodrug activation assessed as formation of O6-benzylguanine under oxygen-deficient condition at 20 uM after 1 hr by HPLC analysis in presence of NADPH:CYP450 reductase; assay type: ADME; summary of the method: as §2
[10] = test system: EMT6; experiment: Prodrug activation in mouse EMT6 cells assessed as formation of O6-benzylguanine under oxygen-deficient condition at 20 uM after 3 hrs by HPLC analysis; assay type: cell-based; conditions: emt6, 3 h; summary of the method: as §3
[11] = Prodrug activation assessed as formation of O6-benzylguanine in presence of Zn/EDTA
Summary of the method: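 Each agent at 50 μM in 50 mM Tris-HCl, 10 mM EDTA, pH 7.0, was shaken briefly with about 4 mg/mL Zn dust at room temperature. After centrifugation, the supernatant was analysed by reverse-phase HPLC with UV detection at 280 nm.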

[12] = species on record: Homo sapiens; experiment: Inhibition of human recombinant AGT assessed as prevention of O6-(2-chloroethyl)guanine and N1,O6-ethanoguanine-DNA adduct repair at 50 uM after 30 mins by fluorescence assay
Summary of the method: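 About 40 fmol purified recombinant human AGT in stabilization buffer (20 mM Tris-HCl, 1 mM EDTA, BSA 1 mg/mL, 0.1 mM DTT, L1210 DNA, pH 7.4) preincubated with inhibitor for 30 min at 37 °C. It was then incubated 30 min at 37 °C with L1210 DNA bearing O6-chloroethylguanine/N1,O6-ethanoguanine lesions (~50 fmol). Unrepaired lesions were converted to cross-links at 50 °C for 2–3 h. Cross-linking was read by Hoechst 33258 fluorescence before and after heat denaturation.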

[13] = species on record: Homo sapiens; experiment: Inhibition of human recombinant AGT assessed as prevention of O6-(2-chloroethyl)guanine and N1,O6-ethanoguanine-DNA adduct repair at 0.1 uM after 30 mins by fluorescence assay
Summary of the method: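 Purified recombinant human AGT (~40 fmol) in stabilization buffer (20 mM Tris-HCl, 1 mM EDTA, 1 mg/mL BSA, 0.1 mM DTT, 2 μg/mL L1210 DNA, pH 7.4) preincubated with inhibitor 30 min, 37 °C. Then added to L1210 DNA substrate treated with a chloroethylating hydrazine (~50 fmol lesions), 30 min, 37 °C. Heated 50 °C 2–3 h. Cross-links quantified by Hoechst 33258 fluorescence before/after heat denaturation. Inhibition derived from remaining cross-link precursors.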

Structure (SMILES) | inhibition [1] | Drug metabolism [2] | Drug metabolism [3] | inhibition [4] | Drug metabolism [5] | Drug metabolism [6] | Drug metabolism [7] | Drug metabolism [8] | Drug metabolism [9] | Drug metabolism [10] | Drug degradation [11] | inhibition [12] | inhibition [13]
CC(C)(OC(=O)Nc1nc(OCc2ccccc2)c2nc[nH]c2n1)c1ccc([N+](=O)[O-])cc1 | inactive | 0.1 µM | Active | Active | Not Active | < 0.05 µM | 14.8 µM | Not Active | 13.9 µM | Active | 54.8 %molar | < 1% | 
Nc1nc(OCc2ccccc2)c2nc[nH]c2n1 |  |  |  |  |  |  |  |  |  |  |  |  | 47%
O=C(Nc1nc(OCc2ccccc2)c2nc[nH]c2n1)OCc1ccc([N+](=O)[O-])cc1 |  | < 0.05 µM |  |  | Not Active | < 0.05 µM | 2.8 µM | Not Active | < 0.05 µM | Active | 4 %molar | < 1% | 
CC(OC(=O)Nc1nc(OCc2ccccc2)c2nc[nH]c2n1)c1ccc([N+](=O)[O-])cc1 (stereo unspecified) |  | < 0.05 µM |  |  | Not Active | < 0.05 µM | 11.6 µM | Not Active | 0.1 µM | Active | 35.4 %molar | < 1% | 
